Data reported in ChEMBL document CHEMBL1139351, “Synthesis and biological evaluation of vinca alkaloids and phomopsin hybrids” (J Med Chem, 2009).
The source made the active and inactive calls. The calls are words filed in the database; no cut-off is given here.

Columns and labels:
[1] = Inhibition of tubulin polymerisation by UV spectrophotometry
Procedure, shortened: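 Microtubular protein purified from mammalian brain. Drug in ethanol at several concentrations added to free tubulin at 0 °C, then shifted to 37 °C. Assembly followed as optical density at 350 nm for 1 min. Maximum assembly rate compared with a no-drug sample. IC50 derived from several concentrations and compared with vinblastine run the same day on the same tubulin preparation.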

[2] = molecular target: Tubulin beta-5 chain (Homo sapiens) (UniProt P07437); assay: Inhibition of beta tubulin nucleotide site assessed as inhibition of displacement of cold GDP by [alpha32P]GTP at 20 uM by rapid filtration technique; set-up: scale not given: the % may be the effect or the level left
KB = assay: Cytotoxicity against human KB cells after 72 hrs; type: functional, cell-based
Procedure, shortened: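 KB human cells; growth followed for 72 h of drug exposure; IC50 taken as the concentration giving 50% growth inhibition.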

[3] = Inhibition of tubulin polymerization assessed as ratio of IC50 for compound to IC50 for vinblastin by UV spectrophotometry
Procedure, shortened: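 Microtubular protein purified from mammalian brain. Drug added from ethanol at several concentrations to free tubulin at 0 °C, then shifted to 37 °C. Assembly followed as OD at 350 nm for 1 min. Maximum assembly rate compared with a drug-free sample, giving IC50. Ratio taken against a vinblastine IC50 measured the same day on the same tubulin preparation.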

[4] = molecular target: Tubulin beta-5 chain (Homo sapiens) (UniProt P07437); assay: Inhibition of beta tubulin nucleotide site assessed as inhibition of displacement of cold GDP by [alpha32P]GTP by rapid filtration technique relative to phomopsin A
[5] = molecular target: Tubulin beta-5 chain (Homo sapiens) (UniProt P07437); assay: Inhibition of beta tubulin nucleotide site assessed as displacement of cold GDP by [alpha32P]GTP at 100 uM by rapid filtration technique; set-up: scale not given: the % may be the effect or the level left
[6] = molecular target: Tubulin beta-5 chain (Homo sapiens) (UniProt P07437); assay: Inhibition of beta tubulin nucleotide site assessed as inhibition of displacement of cold GDP by [alpha32P]GTP at 40 uM by rapid filtration technique

Sequence of Tubulin beta-5 chain (Homo sapiens) (P07437 whole entry): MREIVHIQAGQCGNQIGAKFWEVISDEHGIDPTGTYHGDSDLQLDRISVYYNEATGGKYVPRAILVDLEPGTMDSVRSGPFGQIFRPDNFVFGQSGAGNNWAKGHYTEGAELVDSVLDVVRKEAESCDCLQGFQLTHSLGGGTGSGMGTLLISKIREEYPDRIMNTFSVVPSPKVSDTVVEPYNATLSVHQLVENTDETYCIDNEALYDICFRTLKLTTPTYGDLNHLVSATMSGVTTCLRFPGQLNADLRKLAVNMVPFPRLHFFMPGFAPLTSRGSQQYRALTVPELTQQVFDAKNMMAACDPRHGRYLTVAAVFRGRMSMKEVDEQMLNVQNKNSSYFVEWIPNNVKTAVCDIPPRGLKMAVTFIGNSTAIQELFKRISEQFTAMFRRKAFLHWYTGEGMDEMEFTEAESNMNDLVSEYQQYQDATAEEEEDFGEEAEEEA

Ratio IC50 [3] | Compound | IC50 (KB; Homo sapiens, KB, 72 h) [nM] | further results
1 | CC[C@]1(O)C[C@@H]2CN(CCc3c([nH]c4ccccc34)[C@@](C(=O)OC)(c3cc4c(cc3OC)N(C)[C@H]3[C@@](O)(C(=O)OC)[C@H](OC(C)=O)[C@]5(CC)C=CCN6CC[C@]43[C@@H]65)C2)C1 [VINBLASTINE] | 1 | IC50 [1]: 2100 nM; Activity [2]: 25%
1.3 | CCC1=C[C@@H]2C[C@](C(=O)OC)(c3cc4c(cc3OC)N(C)[C@H]3[C@@](O)(C(=O)OC)[C@H](OC(C)=O)[C@]5(CC)C=CCN6CC[C@]43[C@@H]65)c3[nH]c4ccccc4c3CC[N+](CC(=O)N3CCC[C@H]3C(=O)N[C@H](C(=O)N[C@@H](CC(=O)OCc3ccccc3)C(=O)OCc3ccccc3)[C@@H](C)CC)(C1)C2 | 700 | Activity [4]: inactive; Activity [2]: inactive; Activity [5]: 55%; Activity [6]: inactive
 | CC[C@H](C)[C@H](NC(=O)[C@@H]1CCCN1C(=O)[C@H]1NC(=O)[C@H](C(C)C)NC(=O)[C@@H](NC)[C@@H](O)c2cc(Cl)c(O)c(c2)O[C@]1(C)CC)C(=O)NC(CC(=O)O)C(=O)O (mixture of isomers) |  | IC50 [1]: 400 nM
1.4 | CCC1=C[C@@H]2C[C@](C(=O)OC)(c3cc4c(cc3OC)N(C)[C@H]3[C@@](O)(C(=O)OC)[C@H](OC(C)=O)[C@]5(CC)C=CCN6CC[C@]43[C@@H]65)c3[nH]c4ccccc4c3CC[N+](CC(=O)N3CCC[C@H]3C(=O)N[C@H](C(=O)OCc3ccccc3)[C@@H](C)CC)(C1)C2 | 300 | 
1.7 | CCC1=C[C@@H]2C[C@](C(=O)OC)(c3cc4c(cc3OC)N(C)[C@H]3[C@@](O)(C(=O)OC)[C@H](OC(C)=O)[C@]5(CC)C=CCN6CC[C@]43[C@@H]65)c3[nH]c4ccccc4c3CC[N+](CC(=O)N3CCC[C@H]3C(=O)N[C@H](C(=O)O)[C@@H](C)CC)(C1)C2 | 700 | 
1.8 | CCC1=C[C@@H]2C[C@](C(=O)OC)(c3cc4c(cc3OC)N(C)[C@H]3[C@@](O)(C(=O)OC)[C@H](OC(C)=O)[C@]5(CC)C=CCN6CC[C@]43[C@@H]65)c3[nH]c4ccccc4c3C[N+](CC(=O)N3CCC[C@H]3C(=O)N[C@H](C(=O)N[C@@H](CC(=O)OCc3ccccc3)C(=O)OCc3ccccc3)[C@@H](C)CC)(C1)C2 | 1300 | 
9.4 | CCC1=C[C@@H]2C[C@](C(=O)OC)(c3cc4c(cc3OC)N(C)[C@H]3[C@@](O)(C(=O)OC)[C@H](OC(C)=O)[C@]5(CC)C=CCN6CC[C@]43[C@@H]65)c3[nH]c4ccccc4c3C[N+](CC(=O)N3CCC[C@H]3C(=O)N[C@H](C(=O)O)[C@@H](C)CC)(C1)C2 | 90 | 
 | CCC1=C[C@@H]2CN(C1)Cc1c([nH]c3ccccc13)[C@@](C(=O)OC)(c1cc3c(cc1OC)N(C)[C@H]1[C@@](O)(C(=O)OC)[C@H](OC(C)=O)[C@]4(CC)C=CCN5CC[C@]31[C@@H]54)C2 (stereo in doubt; 4) [VINORELBINE] |  | IC50 (KB; kb): 1 nM
2 | CCC1=C[C@@H]2C[C@](C(=O)OC)(c3cc4c(cc3OC)N(C)[C@H]3[C@@](O)(C(=O)OC)[C@H](OC(C)=O)[C@]5(CC)C=CCN6CC[C@]43[C@@H]65)c3[nH]c4ccccc4c3C[N+](CC(=O)N3CCC[C@H]3C(=O)OC)(C1)C2 | 100 | 
2 | CCC1=C[C@@H]2C[C@](C(=O)OC)(c3cc4c(cc3OC)N(C)[C@H]3[C@@](O)(C(=O)OC)[C@H](OC(C)=O)[C@]5(CC)C=CCN6CC[C@]43[C@@H]65)c3[nH]c4ccccc4c3CC[N+](CC(=O)N3CCC[C@H]3C(=O)N[C@H](C(=O)N[C@@H](CC(=O)O)C(=O)O)[C@@H](C)CC)(C1)C2 | 100 | 
19.4 | CCC1=C[C@@H]2C[C@](C(=O)OC)(c3cc4c(cc3OC)N(C)[C@H]3[C@@](O)(C(=O)OC)[C@H](OC(C)=O)[C@]5(CC)C=CCN6CC[C@]43[C@@H]65)c3[nH]c4ccccc4c3C[N+](CC(=O)N3CCC[C@H]3C(=O)N[C@H](C(=O)N[C@@H](CC(=O)O)C(=O)O)[C@@H](C)CC)(C1)C2 | 400 | 
0.9 | CCC1=C[C@@H]2C[C@](C(=O)OC)(c3cc4c(cc3OC)N(C)[C@H]3[C@@](O)(C(=O)OC)[C@H](OC(C)=O)[C@]5(CC)C=CCN6CC[C@]43[C@@H]65)c3[nH]c4ccccc4c3CC[N+](CC(=O)N3CCC[C@H]3C(=O)OC)(C1)C2 | 80 | 
9.4 | CCC1=C[C@@H]2C[C@](C(=O)OC)(c3cc4c(cc3OC)N(C)[C@H]3[C@@](O)(C(=O)OC)[C@H](OC(C)=O)[C@]5(CC)C=CCN6CC[C@]43[C@@H]65)c3[nH]c4ccccc4c3C[N+](CC(=O)N3CCC[C@H]3C(=O)N[C@H](C(=O)OCc3ccccc3)[C@@H](C)CC)(C1)C2 | 50 | 
 | CCC1=C[C@@H]2CN(C1)Cc1c([nH]c3ccccc13)[C@@](C(=O)OC)(c1cc3c(cc1OC)N(C)[C@H]1[C@@](O)(C(=O)OC)[C@H](OC(C)=O)[C@]4(CC)C=CCN5CC[C@]31[C@@H]54)C2 (stereo in doubt; 3) [VINORELBINE] |  | IC50 (KB; kb): 40 nM
 | C=C(C)[C@@H]1NC(=O)[C@@H](NC)[C@@H](O)c2cc(Cl)c(O)c(c2)O[C@](C)(CC)[C@@H](C(=O)N2CC=C[C@H]2C(=O)N/C(C(=O)N/C(=C/C(=O)O)C(=O)O)=C(\C)CC)NC1=O [PHOMOPSIN A] |  | IC50 [1]: 560 nM; Activity [2]: Active
